Test results as given in publication PMC4459094 (FEBS Open Bio, 2015).

Legend:
[1] = system: hMIP; settings: continuous activity assay with fluorogenic substrate Abz-GFSPFRQ-EDDnp; cited from earlier work
[2] = target: T1, recombinant human mitochondrial intermediate peptidase (hMIP) (Homo sapiens, UniProt Q99797); test: Hydrolysis of FRET peptides by hMIP in solution; format: biochemical; settings: analogue without the P8 and P5 versus Abz-FRSGQPLQNKVQLQ-EDDnp
T1 sequence (Q99797 36-713): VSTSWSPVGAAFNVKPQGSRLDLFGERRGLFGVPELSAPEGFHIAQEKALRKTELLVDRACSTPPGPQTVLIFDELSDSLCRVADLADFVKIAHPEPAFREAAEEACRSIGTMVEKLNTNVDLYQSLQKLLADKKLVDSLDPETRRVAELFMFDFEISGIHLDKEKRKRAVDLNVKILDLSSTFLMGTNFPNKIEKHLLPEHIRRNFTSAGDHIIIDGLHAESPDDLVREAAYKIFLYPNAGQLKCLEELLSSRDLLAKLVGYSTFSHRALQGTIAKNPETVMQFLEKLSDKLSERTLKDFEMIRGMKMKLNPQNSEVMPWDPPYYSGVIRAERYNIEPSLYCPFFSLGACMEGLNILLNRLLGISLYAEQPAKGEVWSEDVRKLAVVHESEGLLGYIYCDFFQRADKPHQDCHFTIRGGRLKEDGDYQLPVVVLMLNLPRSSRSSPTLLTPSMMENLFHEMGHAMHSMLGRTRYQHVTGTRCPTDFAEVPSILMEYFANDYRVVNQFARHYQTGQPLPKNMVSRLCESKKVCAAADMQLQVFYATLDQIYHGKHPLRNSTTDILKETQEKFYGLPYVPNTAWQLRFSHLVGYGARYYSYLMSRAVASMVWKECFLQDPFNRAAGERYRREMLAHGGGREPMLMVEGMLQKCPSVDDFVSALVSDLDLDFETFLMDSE
Summary of the method: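 Recombinant human MIP with an N-terminal His6 tag replacing the mitochondrial signal sequence, expressed in E. coli BL21(DE3)pLysS and purified by Ni-affinity then anion-exchange chromatography. Abz/EDDnp FRET peptide hydrolysis was followed fluorometrically (ex 320, em 420 nm). Rates were converted to moles per second using standard peptide fluorescence before and after total hydrolysis, with under 10% substrate consumed. kcat, KM and kcat/KM are given as means ± SD.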

fold lower specificity constant than Abz-FRSGQPLQNKVQLQ-EDDnp [2] [fold] | Compound | inhibition of hMIP [1]
– | C[C@H](CS)C(=O)N1CCC[C@H]1C(=O)O [captopril] | small level of inhibition
– | O=C(O)CNC(=O)C(CS)Cc1ccccc1 (stereo not drawn) [thiorphan] | small level of inhibition
7 | Abz-QPLQNKVQ-EDDnp [Abz-QPLQ↓NKVQ-EDDnp] | –
